Assay results reported in ChEMBL document CHEMBL1145495, “Polyamine effects on antibiotic susceptibility in bacteria” (2007).
≈ marks a conversion by molar mass, not a printed value.

Columns and labels:
[1] = test system: Staphylococcus aureus; assay: Antibacterial activity against Staphylococcus aureus N315 after 14 to 16 hrs by broth dilution method; assay type: functional
Procedure, shortened: (§1)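 CLSI broth dilution in cation-adjusted Mueller-Hinton broth with serial twofold dilutions, with or without spermine or spermidine added. Overnight cultures were diluted in saline to OD600 0.1–0.12, and about 10^5 CFU were inoculated. Incubation was 14–16 h at 37°C. MIC was confirmed in three independent experiments. E. coli acrA mutants were tested with 1 mM spermine; P. aeruginosa isolates with 1 mM spermine or 20 mM spermidine.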

[2] = test system: Staphylococcus aureus; assay: Antibacterial activity against Staphylococcus aureus Mu50 after 14 to 16 hrs by broth dilution method; assay type: functional
[3] = test system: Staphylococcus aureus; assay: Antibacterial activity against Staphylococcus aureus ATCC 3556 after 14 to 16 hrs by broth dilution method; assay type: functional
[4] = test system: Escherichia coli; assay: Antibacterial activity against Escherichia coli K10 after 14 to 16 hrs by broth dilution method; assay type: functional
[5] = test system: Escherichia coli; assay: Antibacterial activity against Escherichia coli K12 after 14 to 16 hrs by broth dilution method; assay type: functional
[6] = test system: Escherichia coli; assay: Antibacterial activity against Escherichia coli C921-61 after 14 to 16 hrs by broth dilution method; assay type: functional
[7] = test system: Salmonella typhimurium; assay: Antibacterial activity against Salmonella enterica serovar Typhimurium LT2 after 14 to 16 hrs by broth dilution method; assay type: functional, Salmonella enterica subsp. enterica serovar Typhimurium
[8] = test system: Pseudomonas aeruginosa; assay: Antibacterial activity against Pseudomonas aeruginosa F4980 after 14 to 16 hrs by broth dilution method; assay type: functional; procedure, shortened: as §1
[9] = test system: Pseudomonas aeruginosa; assay: Antibacterial activity against Pseudomonas aeruginosa H4563 after 14 to 16 hrs by broth dilution method; assay type: functional
[10] = test system: Pseudomonas aeruginosa; assay: Antibacterial activity against Pseudomonas aeruginosa M22152 after 14 to 16 hrs by broth dilution method; assay type: functional; procedure, shortened: as §1
[11] = test system: Pseudomonas aeruginosa; assay: Antibacterial activity against Pseudomonas aeruginosa M38100B after 14 to 16 hrs by broth dilution method; assay type: functional
[12] = test system: Pseudomonas aeruginosa; assay: Antibacterial activity against Pseudomonas aeruginosa T6268 after 14 to 16 hrs by broth dilution method; assay type: functional
[13] = test system: Escherichia coli; assay: Antibacterial activity against Escherichia coli W4573 assessed as inhibition of AcrAB efflux pump after 14 to 16 hrs by broth dilution method; assay type: functional
[14] = test system: Escherichia coli; assay: Antibacterial activity against Escherichia coli N43 acrA mutant assessed as inhibition of AcrAB efflux pump after 14 to 16 hrs by broth dilution method; assay type: functional; procedure, shortened: as §1
[15] = test system: Escherichia coli; assay: Antibacterial activity against Escherichia coli N818 delta acrA mutant assessed as inhibition of AcrAB efflux pump after 14 to 16 hrs by broth dilution method; assay type: functional; procedure, shortened: as §1
[16] = test system: Pseudomonas aeruginosa; assay: Antibacterial activity against streptomycin-resistant Pseudomonas aeruginosa DK100 after 14 to 16 hrs by broth dilution method; assay type: functional; procedure, shortened: as §1
[17] = test system: Pseudomonas aeruginosa; assay: Antibacterial activity against streptomycin and gentamycin-resistant Pseudomonas aeruginosa DK101 containing oprD mutant after 14 to 16 hrs by broth dilution method; assay type: functional; procedure, shortened: as §1
[18] = test system: Pseudomonas aeruginosa; assay: Antibacterial activity against Pseudomonas aeruginosa DK101 containing pAU48 expressing oprD after 14 to 16 hrs by broth dilution method; assay type: functional
[19] = test system: Pseudomonas aeruginosa; assay: Antibacterial activity against Pseudomonas aeruginosa PAO1 after 14 to 16 hrs by broth dilution method; assay type: functional
[20] = test system: Pseudomonas aeruginosa; assay: Antibacterial activity against Pseudomonas aeruginosa F66336 after 14 to 16 hrs by broth dilution method; assay type: functional
[21] = test system: Pseudomonas aeruginosa; assay: Antibacterial activity against Pseudomonas aeruginosa M38100A after 14 to 16 hrs by broth dilution method; assay type: functional
[22] = test system: Pseudomonas aeruginosa; assay: Antibacterial activity against Pseudomonas aeruginosa T2095 after 14 to 16 hrs by broth dilution method; assay type: functional
[23] = test system: Pseudomonas aeruginosa; assay: Antibacterial activity against Pseudomonas aeruginosa T15464 after 14 to 16 hrs by broth dilution method; assay type: functional; procedure, shortened: as §1

CCN1CCN(C(=O)N[C@@H](C(=O)N[C@@H]2C(=O)N3C(C(=O)O)=C(CSc4nnnn4C)CS[C@H]23)c2ccc(O)cc2)C(=O)C1=O [CEFOPERAZONE]
MIC [1]: 4 µg/mL | MIC [2]: > 1020 µg/mL | MIC [3]: 1 µg/mL

CO/N=C(\C(=O)N[C@@H]1C(=O)N2C(C(=O)O)=C(COC(C)=O)CS[C@H]12)c1csc(N)n1 [CEFOTAXIME]
MIC [1]: 2 µg/mL | MIC [2]: > 1020 µg/mL | MIC [3]: 0.5 µg/mL

CC1(C)S[C@@H]2[C@H](NC(=O)[C@H](C(=O)O)c3ccsc3)C(=O)N2[C@H]1C(=O)O [TICARCILLIN]
MIC [4]: 8 µg/mL | MIC [5]: 8 µg/mL | MIC [6]: 4 µg/mL | MIC [7]: 4 µg/mL | MIC [1]: 32 µg/mL | MIC [2]: 512 µg/mL | MIC [3]: 1 µg/mL

CC(C)(O/N=C(\C(=O)N[C@@H]1C(=O)N2C(C(=O)[O-])=C(C[n+]3ccccc3)CS[C@H]12)c1csc(N)n1)C(=O)O [CEFTAZIDIME]
MIC [1]: 32 µg/mL | MIC [2]: 512 µg/mL | MIC [3]: 8 µg/mL

NC[C@H]1O[C@H](O[C@H]2[C@H](O)[C@@H](O[C@H]3O[C@H](CO)[C@@H](O)[C@H](N)[C@H]3O)[C@H](N)C[C@@H]2N)[C@H](O)[C@@H](O)[C@@H]1O [KANAMYCIN]
MIC [4]: 2 µg/mL | MIC [5]: 4 µg/mL | MIC [6]: 4 µg/mL | MIC [7]: 4 µg/mL

CC1(C)S[C@@H]2[C@H](NC(=O)Cc3ccccc3)C(=O)N2[C@H]1C(=O)O [PENICILLIN G]
MIC [4]: 64 µg/mL | MIC [5]: 64 µg/mL | MIC [7]: 16 µg/mL | MIC [1]: 32 µg/mL | MIC [2]: 32 µg/mL | MIC [3]: ≤ 0.06 µg/mL

O=C(O)c1cn(C2CC2)c2cc(N3CCNCC3)c(F)cc2c1=O [CIPROFLOXACIN]
MIC [4]: ≤ 0.03 µg/mL | MIC [5]: ≤ 0.03 µg/mL | MIC [6]: ≤ 0.03 µg/mL | MIC [7]: ≤ 0.03 µg/mL | MIC [1]: 1 µg/mL | MIC [2]: 64 µg/mL | MIC [3]: 0.25 µg/mL | MIC [8]: 4 µg/mL (≈ 12.1 µM) | MIC [9]: 128 µg/mL (≈ 386 µM) | MIC [10]: 4 µg/mL (≈ 12.1 µM) | MIC [11]: 32 µg/mL (≈ 96.6 µM) | MIC [12]: 4 µg/mL (≈ 12.1 µM)

CN(C)[C@@H]1C(O)=C(C(N)=O)C(=O)[C@@]2(O)C(O)=C3C(=O)c4c(O)cccc4[C@@](C)(O)[C@H]3C[C@@H]12 [TETRACYCLINE]
MIC [4]: 8 µg/mL | MIC [5]: 8 µg/mL | MIC [6]: 2 µg/mL | MIC [7]: 2 µg/mL | MIC [1]: 0.12 µg/mL | MIC [2]: 32 µg/mL | MIC [3]: 0.12 µg/mL | MIC [13]: 2 µg/mL (≈ 4.5 µM) | MIC [14]: 0.5 µg/mL (≈ 1.13 µM) | MIC [15]: 0.5 µg/mL (≈ 1.13 µM)

CCN1CCN(C(=O)N[C@@H](C(=O)N[C@@H]2C(=O)N3[C@@H]2SC(C)(C)[C@@H]3C(=O)O)c2ccccc2)C(=O)C1=O [PIPERACILLIN]
MIC [4]: 2 µg/mL | MIC [5]: 2 µg/mL | MIC [6]: 2 µg/mL | MIC [7]: 4 µg/mL | MIC [1]: 32 µg/mL | MIC [2]: 128 µg/mL | MIC [3]: 0.5 µg/mL

CC(=O)O[C@H]1C[C@@]2(C)[C@@H](C[C@@H](O)[C@H]3[C@@]4(C)CC[C@@H](O)[C@@H](C)[C@@H]4CC[C@@]32C)/C1=C(\CCC=C(C)C)C(=O)O [FUSIDIC ACID]
MIC [4]: > 1020 µg/mL | MIC [5]: 1020 µg/mL | MIC [6]: 1020 µg/mL | MIC [7]: > 1020 µg/mL

O=C(Cc1cccs1)N[C@@H]1C(=O)N2C(C(=O)[O-])=C(C[n+]3ccccc3)CS[C@H]12 [CEPHALORIDINE]
MIC [4]: 8 µg/mL | MIC [5]: 4 µg/mL | MIC [6]: 4 µg/mL | MIC [7]: 0.015 µg/mL | MIC [1]: 1 µg/mL | MIC [2]: 16 µg/mL | MIC [3]: < 0.06 µg/mL

NCCCNCCCCNCCCN [SPERMINE]
MIC [4]: 1 mM | MIC [5]: > 16 mM | MIC [6]: > 16 mM | MIC [7]: 2 mM | MIC [1]: 4 mM | MIC [2]: 4 mM | MIC [3]: 4 mM

CC1(C)S[C@@H]2[C@H](NC(=O)[C@H](N)c3ccccc3)C(=O)N2[C@H]1C(=O)O [AMPICILLIN]
MIC [4]: 8 µg/mL | MIC [5]: 4 µg/mL | MIC [6]: 4 µg/mL | MIC [7]: 4 µg/mL | MIC [1]: 128 µg/mL | MIC [2]: 64 µg/mL | MIC [3]: 2 µg/mL

CO/N=C(\C(=O)N[C@@H]1C(=O)N2C(C(=O)O)=C(CSc3nc(=O)c(O)nn3C)CS[C@H]12)c1csc(N)n1 [CEFTRIAXONE]
MIC [1]: 4 µg/mL | MIC [2]: > 1020 µg/mL | MIC [3]: 2 µg/mL

C[C@@H](O)[C@H]1C(=O)N2C(C(=O)O)=C(SCCNC=N)C[C@H]12 [IMIPENEM ANHYDROUS]
MIC [16]: 4 µg/mL (≈ 13.4 µM) | MIC [17]: 32 µg/mL (≈ 107 µM) | MIC [18]: 0.5 µg/mL (≈ 1.67 µM)

O=C(N[C@H](CO)[C@H](O)c1ccc([N+](=O)[O-])cc1)C(Cl)Cl [CHLORAMPHENICOL]
MIC [5]: 32 µg/mL | MIC [6]: 4 µg/mL | MIC [7]: 2 µg/mL | MIC [1]: 8 µg/mL | MIC [2]: 8 µg/mL | MIC [3]: 8 µg/mL | MIC [19]: 128 µg/mL (≈ 396 µM) | MIC [8]: 32 µg/mL (≈ 99 µM) | MIC [20]: 8 µg/mL (≈ 24.8 µM) | MIC [21]: 4 µg/mL (≈ 12.4 µM) | MIC [22]: 32 µg/mL (≈ 99 µM) | MIC [23]: 32 µg/mL (≈ 99 µM) | MIC [13]: 8 µg/mL (≈ 24.8 µM) | MIC [14]: 2 µg/mL (≈ 6.19 µM) | MIC [15]: 2 µg/mL (≈ 6.19 µM)

CC1(C)S[C@@H]2[C@H](NC(=O)[C@H](N)c3ccc(O)cc3)C(=O)N2[C@H]1C(=O)O [AMOXICILLIN]
MIC [1]: 16 µg/mL | MIC [2]: 16 µg/mL | MIC [3]: 1 µg/mL

CC(=O)OCC1=C(C(=O)O)N2C(=O)[C@@H](NC(=O)Cc3cccs3)[C@H]2SC1 [CEPHALOTHIN]
MIC [1]: 1 µg/mL | MIC [2]: 64 µg/mL | MIC [3]: 0.5 µg/mL

Cc1onc(-c2ccccc2Cl)c1C(=O)N[C@@H]1C(=O)N2[C@@H]1SC(C)(C)[C@@H]2C(=O)O [CLOXACILLIN]
MIC [1]: 8 µg/mL | MIC [2]: ≥ 512 µg/mL | MIC [3]: 0.12 µg/mL

CO[C@@H]1[C@@H](OC(N)=O)[C@@H](O)[C@H](Oc2ccc3c(O)c(NC(=O)c4ccc(O)c(CC=C(C)C)c4)c(=O)oc3c2C)OC1(C)C [NOVOBIOCIN]
MIC [4]: > 1020 µg/mL | MIC [5]: > 1020 µg/mL | MIC [6]: 512 µg/mL | MIC [7]: > 1020 µg/mL

CC[C@H]1OC(=O)[C@H](C)[C@@H](O[C@H]2C[C@@](C)(OC)[C@@H](O)[C@H](C)O2)[C@H](C)[C@@H](O[C@@H]2O[C@H](C)C[C@H](N(C)C)[C@H]2O)[C@](C)(O)C[C@@H](C)C(=O)[C@H](C)[C@@H](O)[C@]1(C)O [ERYTHROMYCIN]
MIC [4]: 64 µg/mL | MIC [5]: 64 µg/mL | MIC [6]: 64 µg/mL | MIC [7]: 64 µg/mL

CN[C@@H]1[C@H](O)[C@H](NC)[C@H]2O[C@@]3(O)C(=O)C[C@@H](C)O[C@H]3O[C@@H]2[C@H]1O [SPECTINOMYCIN]
MIC [4]: 16 µg/mL | MIC [5]: 16 µg/mL | MIC [6]: 16 µg/mL | MIC [7]: 32 µg/mL

CC1(C)S[C@@H]2[C@H](NC(=O)[C@H](NC(=O)N3CCNC3=O)c3ccccc3)C(=O)N2[C@H]1C(=O)O [AZLOCILLIN]
MIC [4]: 16 µg/mL | MIC [5]: 16 µg/mL | MIC [6]: 8 µg/mL | MIC [7]: 16 µg/mL | MIC [1]: 16 µg/mL | MIC [2]: 16 µg/mL | MIC [3]: 0.5 µg/mL
